# ChEMBL document CHEMBL1157829, “2-imino-thiazolidin-4-one derivatives as potent, orally active S1P1 receptor agonists” (J Med Chem, 2010)
# Active and inactive are the calls of the source. The calls are words filed in the database; no cut-off is given here.
# How the values were obtained:
# [1] = target: T1, Sphingosine 1-phosphate receptor 1 (Homo sapiens, UniProt P21453); test: Agonist activity at human recombinant S1P1 receptor expressed in CHO cells by GTPgammaS binding assay; assay type: functional, cell-based
# T1 sequence (P21453 whole entry): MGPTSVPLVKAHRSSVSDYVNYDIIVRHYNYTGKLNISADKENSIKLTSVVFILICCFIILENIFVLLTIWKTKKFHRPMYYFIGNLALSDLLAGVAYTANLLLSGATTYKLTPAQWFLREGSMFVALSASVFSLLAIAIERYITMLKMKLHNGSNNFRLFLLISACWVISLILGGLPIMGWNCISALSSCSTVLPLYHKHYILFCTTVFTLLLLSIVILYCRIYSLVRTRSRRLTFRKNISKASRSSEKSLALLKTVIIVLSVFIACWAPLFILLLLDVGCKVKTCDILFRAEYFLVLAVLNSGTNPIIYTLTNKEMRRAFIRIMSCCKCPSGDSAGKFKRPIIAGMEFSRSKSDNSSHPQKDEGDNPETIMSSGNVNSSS
# [2] = target: T2, Sphingosine 1-phosphate receptor 3 (Homo sapiens, UniProt Q99500); test: Agonist activity at human recombinant S1P3 receptor expressed in CHO cells by GTPgammaS binding assay; assay type: functional, cell-based
# T2 sequence (Q99500 whole entry): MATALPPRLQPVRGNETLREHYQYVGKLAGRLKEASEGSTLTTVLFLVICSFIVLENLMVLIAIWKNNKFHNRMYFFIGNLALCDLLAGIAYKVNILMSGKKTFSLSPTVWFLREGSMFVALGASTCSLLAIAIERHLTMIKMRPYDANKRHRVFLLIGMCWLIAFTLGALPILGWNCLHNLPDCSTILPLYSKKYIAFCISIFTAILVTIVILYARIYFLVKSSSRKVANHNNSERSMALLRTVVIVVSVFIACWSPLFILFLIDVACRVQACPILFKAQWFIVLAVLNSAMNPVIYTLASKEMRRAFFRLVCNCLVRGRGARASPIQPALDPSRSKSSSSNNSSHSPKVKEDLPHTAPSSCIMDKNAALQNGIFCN
# Method in brief: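 Membranes from CHO cells expressing recombinant human receptor. Buffer 20 mM Hepes pH 7.4, 100 mM NaCl, 5 mM MgCl2, 0.1% fatty-acid-free BSA, 2.5% DMSO, GDP (1 uM for S1P1, 3 uM for S1P3), 50 pM 35S-GTPγS. Compound preincubated with membranes 30 min at room temperature, then 1 h with 35S-GTPγS. Reaction filtered and bound label counted. Specific binding is the 10 uM S1P signal minus the no-agonist signal. EC50 is the concentration giving 50% of specific binding; three independent assays.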
# Rattus norvegicus [3] = test: Immunomodulatory activity in normotensive Wistar rat assessed as change in circulating lymphocytes count at 10 mg/kg, po after 3 hrs relative to control; assay type: functional
# Method in brief: (§1)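 Normotensive male Wistar rats were housed on a 12 h light/dark cycle with free chow and water. Compound was dissolved in DMSO and added to 7.5% aqueous gelatin (final 5% DMSO), then given by gavage at 10 mg/kg (n = 6). Vehicle was 95% gelatin (7.5%)/5% DMSO (n = 30). Blood was taken before dosing and at 3, 6 and 24 h and counted by hematology analyzer. Counts are % change from t = 0 h ± SEM.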
# Rattus norvegicus [4] = test: Immunomodulatory activity in normotensive Wistar rat assessed as change in circulating lymphocytes count at 10 mg/kg, po after 6 hrs relative to control; assay type: functional; method in brief: as §1
# Rattus norvegicus [5] = test: Immunomodulatory activity in normotensive Wistar rat assessed as change in circulating lymphocytes count at 10 mg/kg, po after 24 hrs relative to control; assay type: functional; method in brief: as §1
# [6] = Intrinsic clearance in Wistar rat liver microsomes at 1 uM by LC-MS/MS analysis measured per mg of protein; assay type: ADME, Microsome
# [7] = Intrinsic clearance in Beagle dog liver microsomes at 1 uM by LC-MS/MS analysis measured per mg of protein; assay type: ADME, Canis lupus familiaris, Microsome
# [8] = Intrinsic clearance in human liver microsomes at 1 uM by LC-MS/MS analysis measured per mg of protein; assay type: ADME, Microsome
# [9] = Intrinsic clearance in rat hepatocytes at 1 uM by LC-MS/MS analysis measured per million cells; assay type: ADME, cell-based, Liver, Hepatocyte
# [10] = Intrinsic clearance in Beagle dog hepatocytes at 1 uM by LC-MS/MS analysis measured per million cells; assay type: ADME, cell-based, Canis lupus familiaris, Liver, Hepatocyte
# [11] = Bioavailability in Wistar rat at 3 mg/kg, po and 0.3 mg/kg, iv; assay type: ADME, organism-based; conditions: in vivo
# Method in brief: (§2)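 Male Wistar rats (n = 3) were dosed at 3 mg/kg orally and 0.3 mg/kg intravenously. Plasma pharmacokinetic parameters were derived from these runs.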
# [12] = Cmax in Wistar rat at 3 mg/kg, po and 0.3 mg/kg, iv; assay type: ADME, organism-based; conditions: in vivo; method in brief: as §2
# [13] = Half life in Wistar rat at 3 mg/kg, po and 0.3 mg/kg, iv; assay type: ADME, organism-based; conditions: in vivo; method in brief: as §2
# [14] = Clearance in Wistar rat at 3 mg/kg, po and 0.3 mg/kg, iv; assay type: ADME, organism-based; conditions: in vivo; method in brief: as §2
# [15] = Volume of distribution at steady state in Wistar rat at 3 mg/kg, po and 0.3 mg/kg, iv; assay type: ADME, organism-based; conditions: in vivo, read-out: Vdss; method in brief: as §2
# [16] = Bioavailability in Beagle dog at 3 mg/kg, po and 0.3 mg/kg, iv; assay type: ADME, organism-based, Canis lupus familiaris; conditions: in vivo
# Method in brief: (§3)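 Fed male beagle dogs (n = 3) were dosed at 3 mg/kg orally and 0.3 mg/kg intravenously. Plasma exposure was measured to derive bioavailability, Cmax, half-life, clearance and Vss.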
# [17] = Cmax in Beagle dog at 3 mg/kg, po and 0.3 mg/kg, iv; assay type: ADME, organism-based, Canis lupus familiaris; conditions: in vivo; method in brief: as §3
# [18] = Half life in Beagle dog at 3 mg/kg, po and 0.3 mg/kg, iv; assay type: ADME, organism-based, Canis lupus familiaris; conditions: in vivo; method in brief: as §3
# [19] = Clearance in Beagle dog at 3 mg/kg, po and 0.3 mg/kg, iv; assay type: ADME, organism-based, Canis lupus familiaris; conditions: in vivo; method in brief: as §3
# [20] = Volume of distribution at steady state in Beagle dog at 3 mg/kg, po and 0.3 mg/kg, iv; assay type: ADME, organism-based, Canis lupus familiaris; conditions: in vivo, read-out: Vdss; method in brief: as §3
# [21] = target: T1, Sphingosine 1-phosphate receptor 1; test: Agonist activity at human recombinant S1P1 receptor expressed in HEK cells by GTPgammaS binding assay; assay type: functional, cell-based, HEK293
# Method in brief: (§4)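 Membranes from cells expressing recombinant receptor. Buffer: 20 mM Hepes pH 7.4, 100 mM NaCl, 5 mM MgCl2, 0.1% fatty-acid-free BSA, 2.5% DMSO. GDP 1 µM for S1P1, 3 µM for S1P3. Compound preincubated with membranes 30 min at RT, then 50 pM 35S-GTPγS added for 1 h at RT. Bound label collected by filtration and counted. […] Values are geometric means of independent experiments.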
# [22] = target: T3, Sphingosine 1-phosphate receptor 2 (Homo sapiens, UniProt O95136); test: Agonist activity at human recombinant S1P2 receptor expressed in HEK cells by GTPgammaS binding assay; assay type: functional, HEK293
# T3 sequence (O95136 whole entry): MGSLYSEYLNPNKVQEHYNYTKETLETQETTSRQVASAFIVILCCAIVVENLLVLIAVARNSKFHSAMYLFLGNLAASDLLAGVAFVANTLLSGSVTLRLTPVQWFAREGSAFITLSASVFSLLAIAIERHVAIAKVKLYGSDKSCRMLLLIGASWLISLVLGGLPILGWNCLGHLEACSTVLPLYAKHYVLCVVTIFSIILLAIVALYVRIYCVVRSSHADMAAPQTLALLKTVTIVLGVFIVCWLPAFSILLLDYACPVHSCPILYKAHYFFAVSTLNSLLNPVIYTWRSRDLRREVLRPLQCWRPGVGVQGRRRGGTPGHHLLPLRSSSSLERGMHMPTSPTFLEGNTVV
# [23] = target: T2, Sphingosine 1-phosphate receptor 3; test: Agonist activity at human recombinant S1P3 receptor expressed in HEK cells by GTPgammaS binding assay; assay type: functional, HEK293; method in brief: as §4
# [24] = target: T4, Sphingosine 1-phosphate receptor 4 (Homo sapiens, UniProt O95977); test: Agonist activity at human recombinant S1P4 receptor expressed in CHO cells by GTPgammaS binding assay; assay type: functional, cell-based
# T4 sequence (O95977 whole entry): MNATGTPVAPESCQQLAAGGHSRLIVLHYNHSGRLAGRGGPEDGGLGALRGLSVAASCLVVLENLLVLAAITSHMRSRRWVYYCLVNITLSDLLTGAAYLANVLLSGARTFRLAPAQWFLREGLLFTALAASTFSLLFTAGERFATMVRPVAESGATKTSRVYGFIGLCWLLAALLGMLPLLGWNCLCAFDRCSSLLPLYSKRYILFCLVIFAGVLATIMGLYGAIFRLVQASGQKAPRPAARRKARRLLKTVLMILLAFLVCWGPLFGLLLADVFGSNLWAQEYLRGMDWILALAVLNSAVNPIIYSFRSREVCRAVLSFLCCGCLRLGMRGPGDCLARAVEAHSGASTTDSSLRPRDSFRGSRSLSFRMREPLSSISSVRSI
# [25] = target: T5, Sphingosine 1-phosphate receptor 5 (Homo sapiens, UniProt Q9H228); test: Agonist activity at human recombinant S1P5 receptor expressed in CHO cells by GTPgammaS binding assay; assay type: functional, cell-based
# T5 sequence (Q9H228 whole entry): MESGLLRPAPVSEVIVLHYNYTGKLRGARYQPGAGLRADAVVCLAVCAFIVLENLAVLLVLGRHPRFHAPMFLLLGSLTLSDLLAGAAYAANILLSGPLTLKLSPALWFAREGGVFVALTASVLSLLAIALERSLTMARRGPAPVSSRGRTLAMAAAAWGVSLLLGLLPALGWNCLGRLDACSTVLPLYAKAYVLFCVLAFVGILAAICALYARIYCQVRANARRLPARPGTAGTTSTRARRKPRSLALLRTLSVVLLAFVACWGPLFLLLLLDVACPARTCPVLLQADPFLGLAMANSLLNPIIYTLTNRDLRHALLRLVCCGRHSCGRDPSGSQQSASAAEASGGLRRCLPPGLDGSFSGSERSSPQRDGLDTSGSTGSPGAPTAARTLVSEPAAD
# [26] = target: T1, Sphingosine 1-phosphate receptor 1; test: Displacement of [33P]S1P from human recombinant S1P1 receptor expressed in HEK cells by scintillation counting; assay type: cell-based, HEK293; conditions: read-out: IC50
# Method in brief: (§5)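 33P-S1P binding to membranes of recombinant receptor-expressing cells. IC50 reported as the geometric mean of independent experiments, with the geometric standard deviation.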
# [27] = target: T3, Sphingosine 1-phosphate receptor 2; test: Displacement of [33P]S1P from human recombinant S1P2 receptor expressed in HEK cells by scintillation counting; assay type: cell-based, HEK293
# [28] = target: T2, Sphingosine 1-phosphate receptor 3; test: Displacement of [33P]S1P from human recombinant S1P3 receptor expressed in HEK cells by scintillation counting; assay type: cell-based, HEK293; conditions: read-out: IC50; method in brief: as §5
# [29] = target: T4, Sphingosine 1-phosphate receptor 4; test: Displacement of [33P]S1P from human recombinant S1P4 receptor expressed in CHO cells by scintillation counting; assay type: cell-based
# [30] = target: T5, Sphingosine 1-phosphate receptor 5; test: Displacement of [33P]S1P from human recombinant S1P5 receptor expressed in CHO cells by scintillation counting; assay type: cell-based
# [31] = target: T6, Sphingosine 1-phosphate receptor 4 (Homo sapiens) (UniProt O95977); test: Agonist activity at human recombinant S1P4 receptor expressed in CHO cells at 10 uM by GTPgammaS binding assay relative to S1P; assay type: functional, cell-based
# T6 sequence (whole entry): T4 sequence (O95977 whole entry)
# Method in brief: (§6)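 In the same CHO-membrane 35S-GTPγS binding assay with human receptor, maximal activity at 10 uM compound was expressed as a percentage of the effect induced by S1P.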
# [32] = target: T5, Sphingosine 1-phosphate receptor 5; test: Agonist activity at human recombinant S1P5 receptor expressed in CHO cells at 10 uM by GTPgammaS binding assay relative to S1P; assay type: functional, cell-based; method in brief: as §6
# Canis familiaris = test: Immunomodulatory activity in Beagle dog assessed as decrease in circulating lymphocytes count at 5 mg/kg, po after 24 hrs; assay type: functional, organism-based; design: dose 5 mg/kg; conditions: Canis lupus familiaris
# [33] = Half life in human administered as single ascending dose; assay type: ADME, organism-based; conditions: in vivo
compound,measurement,setting,value
CCC/N=C1\S/C(=C\c2ccc(OC[C@@H](O)CO)c(Cl)c2)C(=O)N1c1ccccc1C,EC50,[1],9.1 nM
same,EC50,[2],123 nM
same,Activity,Rattus norvegicus [3],-65%
same,Activity,Rattus norvegicus [4],-63%
same,Activity,Rattus norvegicus [5],-18%
same,microsomal CLint at 1 µM,[6],56 µL/min/mg
same,microsomal CLint at 1 µM,[7],7 µL/min/mg
same,microsomal CLint at 1 µM,[8],4 µL/min/mg
same,hepatocyte CLint at 1 µM,[9],3.7 µL/min/1e6 cells
same,hepatocyte CLint at 1 µM,[10],1 µL/min/1e6 cells
same,bioavailability,[11],35%
same,Cmax,[12],409 ng/mL
same,half-life,[13],1.3 h
same,clearance,[14],25 mL/min/kg
same,Vd,[15],3.3 L/kg
same,bioavailability,[16],69%
same,Cmax,[17],1360 ng/mL
same,half-life,[18],10 h
same,clearance,[19],1.3 mL/min/kg
same,Vd,[20],0.9 L/kg
same,EC50,[21],5.7 nM
same,EC50,[22],> 10000 nM
same,EC50,[23],105 nM
same,EC50,[24],1110 nM
same,EC50,[25],59.1 nM
same,IC50,[26],6 nM
same,IC50,[27],> 10000 nM
same,IC50,[28],2070 nM
same,IC50,[29],1960 nM
same,IC50,[30],142 nM
same,Activity,[31],18%
same,Activity,[32],42%
same,Activity,Canis familiaris,Active
same,half-life,[33],22 h
